Activity calls are given as the source filed them. No cut-off for these calls is given here.
Tests used:
[1] = Cytotoxicity against human SH-SY5Y cells after 48 hrs by MTT assay; type: cell-based
Outline: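 SH-SY5Y cells grown in DMEM with 10% FBS, 1 mM glutamine, penicillin/streptomycin, 5% CO2, 37 °C; seeded 10,000 cells/well, treated after 24 h with 0-100 µM for 48 h; MTT (5 mg/mL stock) added for 4 h, formazan dissolved in DMSO, absorbance at 570 nm.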

[2] = Inhibition of potato 5-LOX using linoleic acid as substrate assessed as hydroperoxides production after 5 mins by enzyme immuno assay; design: species or system Solanum tuberosum
[3] = molecular target: T1, Amyloid-beta precursor protein (Homo sapiens, UniProt P05067); test: Inhibition of amyloid beta (1-42) self-mediated aggregation (unknown origin) after 5 days by thioflavin T fluorescence method
[4] = molecular target: T1, Amyloid-beta precursor protein; test: Inhibition of amyloid beta (1 to 42) fibrilation (unknown origin) at 20 uM after 4 days by transmission electron microscopic analysis
Outline: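 Aβ(1-42) at 40 µM final in 50 mM phosphate pH 7.4 incubated at 37 °C for 4 days with or without 20 µM compound; samples applied to carbon-coated grids, water-washed, negatively stained 1 min with 2% uranyl acetate, examined by transmission electron microscopy.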

[5] = molecular target: T1, Amyloid-beta precursor protein; test: Inhibition of amyloid beta (1 to 42) fibrilation (unknown origin) assessed as reduction in […] structure formation at 10 uM after 2 days by CD spectroscopy assay
Outline: (§1)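 20 µM Aβ(1-42) incubated with or without 10 µM compound in 50 mM sodium phosphate pH 7.4 at 37 °C for 2 days; CD spectra recorded at 25 °C, 190-260 nm, 1 mm quartz cell, 0.5 nm bandwidth, 10 nm/min; background and compound spectra subtracted.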

[6] = molecular target: T1, Amyloid-beta precursor protein; test: Inhibition of amyloid beta (1 to 42) fibrilation (unknown origin) assessed as reduction in beta-sheet structure formation at 10 uM after 2 days by CD spectroscopy assay; outline: as §1

T1 sequence (P05067 whole entry): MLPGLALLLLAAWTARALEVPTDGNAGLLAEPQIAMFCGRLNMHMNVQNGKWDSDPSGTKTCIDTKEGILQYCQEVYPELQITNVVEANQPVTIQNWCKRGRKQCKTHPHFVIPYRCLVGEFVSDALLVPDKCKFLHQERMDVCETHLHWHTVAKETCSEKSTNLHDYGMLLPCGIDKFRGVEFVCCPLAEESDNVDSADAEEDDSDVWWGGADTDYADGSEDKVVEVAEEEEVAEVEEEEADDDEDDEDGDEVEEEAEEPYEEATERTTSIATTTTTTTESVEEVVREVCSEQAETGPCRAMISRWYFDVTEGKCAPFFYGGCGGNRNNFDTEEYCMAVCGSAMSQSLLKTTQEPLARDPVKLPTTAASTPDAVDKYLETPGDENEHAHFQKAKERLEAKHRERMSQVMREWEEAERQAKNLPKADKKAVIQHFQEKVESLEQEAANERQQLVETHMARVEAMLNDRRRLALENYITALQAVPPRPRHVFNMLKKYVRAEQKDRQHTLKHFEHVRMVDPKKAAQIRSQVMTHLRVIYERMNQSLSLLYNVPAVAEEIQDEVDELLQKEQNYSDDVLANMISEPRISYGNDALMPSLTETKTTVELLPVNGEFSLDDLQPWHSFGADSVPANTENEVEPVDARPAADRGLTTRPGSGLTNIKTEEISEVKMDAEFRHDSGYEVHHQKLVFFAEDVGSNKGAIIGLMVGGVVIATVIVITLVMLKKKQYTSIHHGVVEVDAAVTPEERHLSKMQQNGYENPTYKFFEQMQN

| Compound | IC50 [1] [µM] | IC50 [2] [µM] | IC50 [3] [µM] | inhibition [4] | inhibition [5] | inhibition [6] |
| --- | --- | --- | --- | --- | --- | --- |
| COc1ccc(C(=O)/C=C/c2ccc(OCCCOc3ccccc3)c(OC)c2)c(O)c1 | > 100 | 13 | 10.9 |  |  |  |
| COc1ccc(C(=O)/C=C/c2ccc(C(=O)Nc3cc([N+](=O)[O-])ccc3O)cc2)c(O)c1 | > 100 | 11.4 | 13.3 |  |  |  |
| CCOCCCOc1ccc(/C=C/C(=O)c2ccc(OC)cc2O)cc1OC | > 100 | 12.4 | 5.8 |  |  |  |
| COc1ccc(C(=O)/C=C/c2cc(OC)c(OC)cc2OC)c(O)c1 | > 100 | 14.1 | 10.2 |  |  |  |
| COc1ccc(C(=O)/C=C/c2ccc(C(=O)Nc3ccccc3O)cc2)c(O)c1 | > 100 | 16.5 | 10.1 |  |  |  |
| COc1ccc(C(=O)/C=C/c2ccc(C(=O)Nc3ccccc3OC)cc2)c(O)c1 | > 100 | 24.9 | 7.3 |  |  |  |
| COc1ccc(C(=O)/C=C/c2ccc(C(=O)N3CCOCC3)cc2)c(O)c1 | > 100 | 6.1 | 3.2 | Active | inactive | Active |
| COc1ccc(C(=O)/C=C/c2ccc(C(=O)N(C)c3ccccc3)cc2)c(O)c1 | > 100 | 20.4 | 20.1 |  |  |  |
| CCCNC(=O)c1ccc(/C=C/C(=O)c2ccc(OC)cc2O)cc1 | > 100 | 12.9 | 19.9 |  |  |  |
| COc1ccc(C(=O)/C=C/c2ccc(C(=O)N3CCCC3)cc2)c(O)c1 | > 100 | 10.5 | 14.6 |  |  |  |
| COc1ccc(C(=O)/C=C/c2cc(Br)c(OCc3ccccc3)c(OC)c2)c(O)c1 | > 100 | 11.6 | 12.5 |  |  |  |
| CCOCCOc1cccc(/C=C/C(=O)c2ccc(OC)cc2O)c1 | > 100 | 16.8 | 10.5 |  |  |  |
| COC(=O)c1ccc(/C=C/C(=O)c2ccc(OC)cc2O)cc1 | > 100 | 35.8 | 23.8 |  |  |  |
| COc1ccc(C(=O)/C=C/c2ccc(C(=O)Nc3ccc(C)cc3C)cc2)c(O)c1 | > 100 | 16.3 | 8.3 |  |  |  |
| COc1ccc(C(=O)/C=C/c2cc(OC)c(OC)c(OC)c2)c(O)c1 | > 100 | 10.3 | 9.7 |  |  |  |
| COc1ccc(C(=O)/C=C/c2ccc(C(=O)NC(C)C)cc2)c(O)c1 | > 100 | 22.1 | 17.8 |  |  |  |
| CCOCCOc1ccc(/C=C/C(=O)c2ccc(OC)cc2O)cc1 | > 100 | 9.7 | 19.1 |  |  |  |
| COc1ccc(C(=O)/C=C/c2ccc(C(=O)N3CCCCC3)cc2)c(O)c1 | > 100 | 6.8 | 5.9 |  |  |  |
| COc1ccc(C(=O)/C=C/c2ccc(C(=O)O)cc2)c(O)c1 | > 100 | 30.3 | 18.5 |  |  |  |
| COc1ccc(C(=O)/C=C/c2ccc(C(=O)NCc3ccccc3)cc2)c(O)c1 | > 100 | 18 | 18.9 |  |  |  |
| CC(Cc1ccc(O)c(O)c1)C(C)Cc1ccc(O)c(O)c1 (stereo unspecified) [NORDIHYDROGUAIARETIC ACID] |  | 12.4 |  |  |  |  |
| COc1ccc(C(=O)/C=C/c2ccc(C(=O)N3CCN(C)CC3)cc2)c(O)c1 | > 100 | 7.9 | 2.2 |  |  |  |
| COc1ccc(C(=O)/C=C/c2ccc(C(=O)NCCc3ccccc3)cc2)c(O)c1 | > 100 | 14.2 | 19.1 |  |  |  |
| COc1ccc(C(=O)/C=C/c2ccc(OCc3ccccc3)cc2)c(O)c1 | > 100 | 10.2 | 7.8 |  |  |  |
| COc1ccc(/C=C/C(=O)c2ccc(OC)cc2O)cc1 | > 100 | 15.9 | 8.4 |  |  |  |
| CCCCCCCCCCCCNC(=O)c1ccc(/C=C/C(=O)c2ccc(OC)cc2O)cc1 | > 100 | 15.7 | 15.9 |  |  |  |
| O=C(/C=C/c1ccc(O)cc1)c1ccc(O)cc1O [ISOLIQUIRITIGENIN] |  | 18.6 | 19.7 |  |  |  |
